# Published values collected from several papers.
# Organism: Staphylococcus aureus
# Read-out: microbial growth
Compound,method,strain,time,setting,MIC
CC(=O)Nc1c2sscc-2[nH]c1=O,,BAA1556 MRSA,,drug-resistant strain,5 µM
CCCCCCCCCC(=O)N[C@@H](Cc1c[nH]c2ccccc12)C(=O)N[C@H](CC(N)=O)C(=O)N[C@@H](CC(=O)O)C(=O)N[C@@H]1C(=O)NCC(=O)N[C@@H](CCCN)C(=O)N[C@@H](CC(=O)O)C(=O)N[C@H](C)C(=O)N[C@@H](CC(=O)O)C(=O)NCC(=O)N[C@H](CO)C(=O)N[C@@H]([C@H](C)CC(=O)O)C(=O)N[C@@H](CC(=O)c2ccccc2N)C(=O)O[C@@H]1C,broth dilution,USA300,,drug-resistant strain,0.5 µg/mL
CC1C(=NOCc2cn(-c3ccccc3)nn2)CC(c2ccccc2)OC1c1ccccc1 (stereo not drawn),broth dilution,MTCC96,24 h,,25 µg/mL
CN[C@H](CC(C)C)C(=O)N[C@H]1C(=O)N[C@@H](CC(N)=O)C(=O)N[C@H]2C(=O)N[C@H]3C(=O)N[C@H](C(=O)N[C@H](C(=O)O)c4cc(O)cc(O)c4-c4cc3ccc4O)[C@H](O)c3ccc(c(Cl)c3)Oc3cc2cc(c3O[C@@H]2O[C@H](CO)[C@@H](O)[C@H](O)[C@H]2O[C@H]2C[C@](C)(N)[C@H](O)[C@H](C)O2)Oc2ccc(cc2Cl)[C@H]1O,broth dilution,ATCCBAA41,,drug-resistant strain,1 µg/mL
NC[C@H]1O[C@H](O[C@H]2[C@H](O)[C@@H](O[C@H]3O[C@H](CO)[C@@H](O)[C@H](N)[C@H]3O)[C@H](N)C[C@@H]2N)[C@H](O)[C@@H](O)[C@@H]1O,,USA300,,,256 µg/mL
Cc1ccc2nc(-c3ccco3)[nH]c2c1,broth dilution,ATCC43300 MRSA,,drug-resistant strain,256 µg/mL
CCN1CCN(C(=O)Cc2ccc(Nc3ncc(F)c(Nc4ccc(C(=O)Nc5ccccc5Cl)cc4)n3)cc2)CC1,,NCTC8325,,,> 30 µM
COc1cccc(OC)c1C(=O)N[C@@H]1C(=O)N2[C@@H]1SC(C)(C)[C@@H]2C(=O)O,,ATCCBAA41,,"drug-resistant strain, clinical isolate",> 64 µg/mL
COC(=O)c1cc(-c2cccc(NC(=O)Nc3ccc(Cl)c(Cl)c3)c2)on1,broth dilution,ATCC29213,,,> 64 µg/mL
Clc1ccc(Cn2c(-c3ccc(Cl)cc3)nc3ccccc32)cc1,broth dilution,ATCC43300 MRSA,,drug-resistant strain,16 µg/mL
COC(=O)c1cc(-c2cccc(NC(=O)Nc3cc(Cl)ccc3Cl)c2)on1,broth dilution,ATCC29213,,,> 64 µg/mL
COc1ccc(-c2nc3ccc(C)cc3[nH]2)cc1O,broth dilution,ATCC43300 MRSA,,drug-resistant strain,128 µg/mL
CCCCCCCC/C=C\CCCCCCCC(=O)C(F)(F)P(=O)(O)O,,ATCC33591 MRSA,,drug-resistant strain,> 200 µg/mL
O=[N+]([O-])c1ccc(-c2nc3cc(Cl)ccc3[nH]2)o1,broth dilution,ATCC700699 MRSA,,drug-resistant strain,2 µg/mL
COC(=O)c1cc(-c2cccc(NC(=O)Nc3cccc(Br)c3)c2)on1,broth dilution,ATCC29213,,,> 64 µg/mL
O=C(CCCCCCCCCCOc1ccccc1)CP(=O)(O)O,,ATCC33591 MRSA,,drug-resistant strain,100 µg/mL
Oc1ccccc1-c1nc2ccccc2[nH]1,broth dilution,ATCC43300 MRSA,,drug-resistant strain,256 µg/mL
COC(=O)c1cc(-c2cccc(NC(=O)Nc3cccc(C#N)c3)c2)on1,broth dilution,ATCC29213,,,> 64 µg/mL
CC(c1ccc(Cl)c(Cl)c1)n1cnc2cc3c(cc21)CCCC3 (stereo not drawn),,,,,3.1 to 6.3 µg/mL
Cc1ccc2[nH]c3c(c2c1)CCCC3NCCc1ccc(O)cc1 (stereo not drawn),broth dilution,VISA,,,16 µg/mL
COC(=O)c1cc(-c2cccc(NC(=O)Nc3cc(OC)ccc3OC)c2)on1,broth dilution,ATCC29213,,,> 64 µg/mL
CCCCCCC#Cc1cncc(-c2nnc(SCc3cc([N+](=O)[O-])cc([N+](=O)[O-])c3)n2C)c1,,MRSA,,drug-resistant strain,≥ 20 µg/mL
COC(=O)c1cc(Oc2ccc(NC(=O)Nc3ccc(Cl)c(C(F)(F)F)c3)cc2)ccn1,,NCTC8325,,,3 µM
COC(=O)c1cc(-c2cccc(NC(=O)Nc3ccc(F)c(F)c3)c2)on1,broth dilution,ATCC29213,,,> 64 µg/mL
CCCCCCCCCCCC(=O)NP(=O)(O)O,,ATCC33591 MRSA,,drug-resistant strain,200 µg/mL
Cc1ccc2nc(-c3ccc(F)cc3)n(Cc3ccccc3)c2c1,broth dilution,ATCC43300 MRSA,,drug-resistant strain,64 µg/mL
Cc1ccc2[nH]c3c(c2c1)CCCC3NCCc1ccc(Br)cc1 (stereo not drawn),broth dilution,MRSA USA300,,,4 µg/mL
CC[C@H]1OC(=O)[C@H](C)[C@@H](O[C@H]2C[C@@](C)(OC)[C@@H](O)[C@H](C)O2)[C@H](C)[C@@H](O[C@@H]2O[C@H](C)C[C@H](N(C)C)[C@H]2O)[C@](C)(O)C[C@@H](C)C(=O)[C@H](C)[C@@H](O)[C@]1(C)O,,USA300,,,32 µg/mL
COC(=O)c1cc(-c2cccc(NC(=O)Nc3ccccc3)c2)on1,broth dilution,ATCC29213,,,> 64 µg/mL
CN[C@H](CC(C)C)C(=O)N[C@H]1C(=O)N[C@@H](CC(N)=O)C(=O)N[C@H]2C(=O)N[C@H]3C(=O)N[C@H](C(=O)N[C@H](C(=O)O)c4cc(O)cc(O)c4-c4cc3ccc4O)[C@H](O)c3ccc(c(Cl)c3)Oc3cc2cc(c3O[C@@H]2O[C@H](CO)[C@@H](O)[C@H](O)[C@H]2O[C@H]2C[C@](C)(N)[C@H](O)[C@H](C)O2)Oc2ccc(cc2Cl)[C@H]1O,,147,,clinical isolate,0.59 µM
O=C(N[C@H](CO)[C@H](O)c1ccc([N+](=O)[O-])cc1)C(Cl)Cl,,USA300,,,4 µg/mL
O=C(CCCCCCCCCCOc1ccccc1)NP(=O)(O)O,,ATCC33591 MRSA,,drug-resistant strain,100 µg/mL
CC1(C)CC[C@]2(C(=O)O)CC[C@]3(C)C(=CC[C@@H]4[C@@]5(C)CC[C@H](O)C(C)(C)[C@@H]5CC[C@]43C)[C@@H]2C1,,83254,,,64 µg/mL
COC(=O)c1cc(-c2cccc(NC(=O)Nc3cccc(C(F)(F)F)c3)c2)on1,broth dilution,ATCC29213,,,> 64 µg/mL
Fc1ccc(-c2nc3ccccc3[nH]2)cc1,broth dilution,ATCC43300 MRSA,,drug-resistant strain,512 µg/mL
Cn1cc(C2=C(c3cn(C4CCN(Cc5ccccn5)CC4)c4ccccc34)C(=O)NC2=O)c2ccccc21,,NCTC8325,,,> 30 µM
CN[C@H](CC(C)C)C(=O)N[C@H]1C(=O)N[C@@H](CC(N)=O)C(=O)N[C@H]2C(=O)N[C@H]3C(=O)N[C@H](C(=O)N[C@H](C(=O)O)c4cc(O)cc(O)c4-c4cc3ccc4O)[C@H](O)c3ccc(c(Cl)c3)Oc3cc2cc(c3O[C@@H]2O[C@H](CO)[C@@H](O)[C@H](O)[C@H]2O[C@H]2C[C@](C)(N)[C@H](O)[C@H](C)O2)Oc2ccc(cc2Cl)[C@H]1O,,ATCC33592,,drug-resistant strain,0.39 µg/mL
CN[C@H](CC(C)C)C(=O)N[C@H]1C(=O)N[C@@H](CC(N)=O)C(=O)N[C@H]2C(=O)N[C@H]3C(=O)N[C@H](C(=O)N[C@H](C(=O)O)c4cc(O)cc(O)c4-c4cc3ccc4O)[C@H](O)c3ccc(c(Cl)c3)Oc3cc2cc(c3O[C@@H]2O[C@H](CO)[C@@H](O)[C@H](O)[C@H]2O[C@H]2C[C@](C)(N)[C@H](O)[C@H](C)O2)Oc2ccc(cc2Cl)[C@H]1O,,UAMS1,,,1 µg/mL
O=C(CCCCc1ccccc1)CP(=O)(O)O,,ATCC33591 MRSA,,drug-resistant strain,> 200 µg/mL
C=C(NC(=O)C(=C)NC(=O)c1csc(C2=N[C@@H]3c4csc(n4)[C@H]4NC(=O)c5csc(n5)[C@H]([C@](C)(O)[C@@H](C)O)NC(=O)[C@H]5CSC(=N5)/C(=C/C)NC(=O)[C@H]([C@@H](C)O)NC(=O)c5csc(n5)[C@]3(CC2)NC(=O)[C@H](C)NC(=O)C(=C)NC(=O)[C@H](C)NC(=O)[C@H]([C@@H](C)CC)N[C@@H]2C=Cc3c([C@H](C)O)cc(nc3[C@H]2O)C(=O)O[C@@H]4C)n1)C(N)=O,,MSSA,,,0.06 µg/mL
Cc1ccc2nc(-c3cccc([N+](=O)[O-])c3)[nH]c2c1,broth dilution,ATCC43300 MRSA,,drug-resistant strain,64 µg/mL
CC(=O)c1ccc(NC(=O)Nc2ccc(Cl)c(C(F)(F)F)c2)cc1,,NCTC8325,,,30 µM
Cc1ccc2nc(-c3c(F)cccc3Cl)[nH]c2c1,broth dilution,ATCC43300 MRSA,,drug-resistant strain,64 µg/mL
COc1cc(Cc2cnc(N)nc2N)cc(OC)c1OC,broth dilution,,,,~16.6 µM
CC[C@H](C)C[C@H](C)CCCCCCCCC(=O)N[C@H]1C[C@@H](O)[C@@H](NCCN)NC(=O)[C@@H]2[C@@H](O)CCN2C(=O)[C@H]([C@H](O)CCN)NC(=O)[C@H]([C@H](O)[C@@H](O)c2ccc(O)cc2)NC(=O)[C@@H]2C[C@@H](O)CN2C(=O)[C@H]([C@@H](C)O)NC1=O,broth dilution,MB2865,,,> 128 µg/mL
